What was measured:
Assay type in all cases: toxicity, cell-based
U2OS = experiment: Incucyte cell viability with U2OS; conditions: human, 10 µM, compound concentration 10 uM; also: filed as whole numbers so only -1 and 0 and 1 occur
HEK-293T = experiment: Incucyte cell viability with HEK293T; conditions: human, 10 µM, compound concentration 10 uM; also: filed as whole numbers so only -1 and 0 and 1 occur
Fibroblast = experiment: Multiplex assay against human fibroblast
How it was run: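 Four dyes were applied at seeding to live cells: Hoechst33342, BioTracker Green Microtubule Cytoskeleton Dye, MitoTracker Red and Annexin V Alexa Fluor 680. Imaging after compound addition used a CQ1 microscope at 37°C and 5% CO2. CellPathfinder machine-learning gating then sorted cells into Hoechst high-intensity objects or normal cells, normal cells into healthy, pyknosed or fragmented nuclei, and pyknosed cells into mitotic or apoptotic, with tubulin, mitochondrial-mass and membrane-permeability phenotypes given as per cents of healthy-nucleus cells.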

[1] = 0 h, replicate number 1, timepoint 0 hours
[2] = 24 h, replicate number 1, timepoint 24 hours
[3] = 12 h, 1 µM, compound concentration 1 uM, replicate 1
[4] = 12 h, 1 µM, compound concentration 1 uM, replicate 2
[5] = 12 h, 10 µM, compound concentration 10 uM, replicate 1
[6] = 12 h, 10 µM, compound concentration 10 uM, replicate 2
[7] = 24 h, 1 µM, compound concentration 1 uM, replicate 1
[8] = 24 h, 1 µM, compound concentration 1 uM, replicate 2
[9] = 24 h, 10 µM, compound concentration 10 uM, replicate 1
[10] = 24 h, 10 µM, compound concentration 10 uM, replicate 2
[11] = 48 h, 1 µM, compound concentration 1 uM, replicate 1
[12] = 48 h, 1 µM, compound concentration 1 uM, replicate 2
[13] = 48 h, 10 µM, compound concentration 10 uM, replicate 1
[14] = 48 h, 10 µM, compound concentration 10 uM, replicate 2

Cc1cc2c(cc1N1C(=O)c3cccc4c(CCCO)ccc(c34)C1=O)n(C)c(=O)n2C
Growth Rate (U2OS; [1]): 0 | Growth Rate (U2OS; 6 h, replicate number 1, timepoint 6 hours): 0 | Growth Rate (U2OS; 6 h, replicate number 2, timepoint 6 hours): 1 | Growth Rate (U2OS; 12 h, replicate number 1, timepoint 12 hours): 0 | Growth Rate (U2OS; 18 h, replicate number 1, timepoint 18 hours): 0 | Growth Rate (U2OS; 18 h, replicate number 2, timepoint 18 hours): 1 | Growth Rate (U2OS; [2]): 0 | Growth Rate (HEK-293T; [1]): 1 | Growth Rate (HEK-293T; [2]): 1 | Population Apoptotic (%) (Fibroblast; [3]): 68% | Population Fragmented Nuclei (%) (Fibroblast; [3]): 19% | Population Healthy Nuclei (%) (Fibroblast; [3]): 49% | Population Hoechst High Intensity Objects (%) (Fibroblast; [3]): 17% | Population Membrane Permeable-Phenotype (%) (Fibroblast; [3]): 30% | Population Mitochondria Different-Phenotype (%) (Fibroblast; [3]): 8% | Population Mitotic Cells (%) (Fibroblast; [3]): 31% | Population Normal (%) (Fibroblast; [3]): 82% | Population Pyknosed Nuclei (%) (Fibroblast; [3]): 31% | Population Tubulin-Different-Phenotype (%) (Fibroblast; [3]): 41% | Total Cell Count (Fibroblast; [3]): 148 | Population Apoptotic (%) (Fibroblast; [4]): 0% | Population Fragmented Nuclei (%) (Fibroblast; [4]): 6% | Population Healthy Nuclei (%) (Fibroblast; [4]): 90% | Population Hoechst High Intensity Objects (%) (Fibroblast; [4]): 8% | Population Membrane Permeable-Phenotype (%) (Fibroblast; [4]): 1% | Population Mitochondria Different-Phenotype (%) (Fibroblast; [4]): 22% | Population Mitotic Cells (%) (Fibroblast; [4]): 100% | Population Normal (%) (Fibroblast; [4]): 91% | Population Pyknosed Nuclei (%) (Fibroblast; [4]): 3% | Population Tubulin-Different-Phenotype (%) (Fibroblast; [4]): 24% | Total Cell Count (Fibroblast; [4]): 104 | Population Apoptotic (%) (Fibroblast; [5]): 68% | Population Fragmented Nuclei (%) (Fibroblast; [5]): 21% | Population Healthy Nuclei (%) (Fibroblast; [5]): 46% | Population Hoechst High Intensity Objects (%) (Fibroblast; [5]): 12% | Population Membrane Permeable-Phenotype (%) (Fibroblast; [5]): 21% | Population Mitochondria Different-Phenotype (%) (Fibroblast; [5]): 7% | Population Mitotic Cells (%) (Fibroblast; [5]): 31% | Population Normal (%) (Fibroblast; [5]): 87% | Population Pyknosed Nuclei (%) (Fibroblast; [5]): 31% | Population Tubulin-Different-Phenotype (%) (Fibroblast; [5]): 72% | Total Cell Count (Fibroblast; [5]): 126 | Population Apoptotic (%) (Fibroblast; [6]): 37% | Population Fragmented Nuclei (%) (Fibroblast; [6]): 20% | Population Healthy Nuclei (%) (Fibroblast; [6]): 63% | Population Hoechst High Intensity Objects (%) (Fibroblast; [6]): 9% | Population Membrane Permeable-Phenotype (%) (Fibroblast; [6]): 29% | Population Mitochondria Different-Phenotype (%) (Fibroblast; [6]): 77% | Population Mitotic Cells (%) (Fibroblast; [6]): 62% | Population Normal (%) (Fibroblast; [6]): 90% | Population Pyknosed Nuclei (%) (Fibroblast; [6]): 16% | Population Tubulin-Different-Phenotype (%) (Fibroblast; [6]): 96% | Total Cell Count (Fibroblast; [6]): 54 | Population Apoptotic (%) (Fibroblast; [7]): 46% | Population Fragmented Nuclei (%) (Fibroblast; [7]): 20% | Population Healthy Nuclei (%) (Fibroblast; [7]): 55% | Population Hoechst High Intensity Objects (%) (Fibroblast; [7]): 19% | Population Membrane Permeable-Phenotype (%) (Fibroblast; [7]): 31% | Population Mitochondria Different-Phenotype (%) (Fibroblast; [7]): 5% | Population Mitotic Cells (%) (Fibroblast; [7]): 53% | Population Normal (%) (Fibroblast; [7]): 80% | Population Pyknosed Nuclei (%) (Fibroblast; [7]): 24% | Population Tubulin-Different-Phenotype (%) (Fibroblast; [7]): 41% | Total Cell Count (Fibroblast; [7]): 130 | Population Apoptotic (%) (Fibroblast; [8]): 40% | Population Fragmented Nuclei (%) (Fibroblast; [8]): 7% | Population Healthy Nuclei (%) (Fibroblast; [8]): 87% | Population Hoechst High Intensity Objects (%) (Fibroblast; [8]): 3% | Population Membrane Permeable-Phenotype (%) (Fibroblast; [8]): 0% | Population Mitochondria Different-Phenotype (%) (Fibroblast; [8]): 27% | Population Mitotic Cells (%) (Fibroblast; [8]): 60% | Population Normal (%) (Fibroblast; [8]): 96% | Population Pyknosed Nuclei (%) (Fibroblast; [8]): 5% | Population Tubulin-Different-Phenotype (%) (Fibroblast; [8]): 17% | Total Cell Count (Fibroblast; [8]): 96 | Population Apoptotic (%) (Fibroblast; [9]): 58% | Population Fragmented Nuclei (%) (Fibroblast; [9]): 22% | Population Healthy Nuclei (%) (Fibroblast; [9]): 47% | Population Hoechst High Intensity Objects (%) (Fibroblast; [9]): 15% | Population Membrane Permeable-Phenotype (%) (Fibroblast; [9]): 13% | Population Mitochondria Different-Phenotype (%) (Fibroblast; [9]): 17% | Population Mitotic Cells (%) (Fibroblast; [9]): 41% | Population Normal (%) (Fibroblast; [9]): 84% | Population Pyknosed Nuclei (%) (Fibroblast; [9]): 29% | Population Tubulin-Different-Phenotype (%) (Fibroblast; [9]): 45% | Total Cell Count (Fibroblast; [9]): 115 | Population Apoptotic (%) (Fibroblast; [10]): 80% | Population Fragmented Nuclei (%) (Fibroblast; [10]): 18% | Population Healthy Nuclei (%) (Fibroblast; [10]): 62% | Population Hoechst High Intensity Objects (%) (Fibroblast; [10]): 11% | Population Membrane Permeable-Phenotype (%) (Fibroblast; [10]): 41% | Population Mitochondria Different-Phenotype (%) (Fibroblast; [10]): 76% | Population Mitotic Cells (%) (Fibroblast; [10]): 20% | Population Normal (%) (Fibroblast; [10]): 88% | Population Pyknosed Nuclei (%) (Fibroblast; [10]): 18% | Population Tubulin-Different-Phenotype (%) (Fibroblast; [10]): 76% | Total Cell Count (Fibroblast; [10]): 61 | Population Apoptotic (%) (Fibroblast; [11]): 34% | Population Fragmented Nuclei (%) (Fibroblast; [11]): 31% | Population Healthy Nuclei (%) (Fibroblast; [11]): 45% | Population Hoechst High Intensity Objects (%) (Fibroblast; [11]): 21% | Population Membrane Permeable-Phenotype (%) (Fibroblast; [11]): 28% | Population Mitochondria Different-Phenotype (%) (Fibroblast; [11]): 2% | Population Mitotic Cells (%) (Fibroblast; [11]): 65% | Population Normal (%) (Fibroblast; [11]): 78% | Population Pyknosed Nuclei (%) (Fibroblast; [11]): 22% | Population Tubulin-Different-Phenotype (%) (Fibroblast; [11]): 30% | Total Cell Count (Fibroblast; [11]): 129 | Population Apoptotic (%) (Fibroblast; [12]): 100% | Population Fragmented Nuclei (%) (Fibroblast; [12]): 28% | Population Healthy Nuclei (%) (Fibroblast; [12]): 69% | Population Hoechst High Intensity Objects (%) (Fibroblast; [12]): 9% | Population Membrane Permeable-Phenotype (%) (Fibroblast; [12]): 21% | Population Mitochondria Different-Phenotype (%) (Fibroblast; [12]): 1% | Population Mitotic Cells (%) (Fibroblast; [12]): 0% | Population Normal (%) (Fibroblast; [12]): 90% | Population Pyknosed Nuclei (%) (Fibroblast; [12]): 2% | Population Tubulin-Different-Phenotype (%) (Fibroblast; [12]): 35% | Total Cell Count (Fibroblast; [12]): 118 | Population Apoptotic (%) (Fibroblast; [13]): 90% | Population Fragmented Nuclei (%) (Fibroblast; [13]): 35% | Population Healthy Nuclei (%) (Fibroblast; [13]): 54% | Population Hoechst High Intensity Objects (%) (Fibroblast; [13]): 18% | Population Membrane Permeable-Phenotype (%) (Fibroblast; [13]): 22% | Population Mitotic Cells (%) (Fibroblast; [13]): 10% | Population Normal (%) (Fibroblast; [13]): 81% | Population Pyknosed Nuclei (%) (Fibroblast; [13]): 10% | Population Tubulin-Different-Phenotype (%) (Fibroblast; [13]): 62% | Total Cell Count (Fibroblast; [13]): 120 | Population Apoptotic (%) (Fibroblast; [14]): 66% | Population Fragmented Nuclei (%) (Fibroblast; [14]): 26% | Population Healthy Nuclei (%) (Fibroblast; [14]): 68% | Population Hoechst High Intensity Objects (%) (Fibroblast; [14]): 9% | Population Membrane Permeable-Phenotype (%) (Fibroblast; [14]): 23% | Population Mitochondria Different-Phenotype (%) (Fibroblast; [14]): 5% | Population Mitotic Cells (%) (Fibroblast; [14]): 33% | Population Normal (%) (Fibroblast; [14]): 90% | Population Pyknosed Nuclei (%) (Fibroblast; [14]): 6% | Population Tubulin-Different-Phenotype (%) (Fibroblast; [14]): 85% | Total Cell Count (Fibroblast; [14]): 55
